The source of these data is PubChem BioAssay AID743256 (The Scripps Research Institute Molecular Screening Center, 2014).

Screen size: about 2,900 compounds; about 1,300 (45%) were called active.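 Rule for the calls: active = mean inhibition over the triplicate runs exceeds the activity threshold set in the earlier primary screen (cut at about 20% in these data); inactive = the rest.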 The set was probably picked from earlier hits. Only a sample is shown.

Disintegrin and metalloproteinase domain-containing protein 10 (Homo sapiens), sequence (O14672 214-748 limits assumed): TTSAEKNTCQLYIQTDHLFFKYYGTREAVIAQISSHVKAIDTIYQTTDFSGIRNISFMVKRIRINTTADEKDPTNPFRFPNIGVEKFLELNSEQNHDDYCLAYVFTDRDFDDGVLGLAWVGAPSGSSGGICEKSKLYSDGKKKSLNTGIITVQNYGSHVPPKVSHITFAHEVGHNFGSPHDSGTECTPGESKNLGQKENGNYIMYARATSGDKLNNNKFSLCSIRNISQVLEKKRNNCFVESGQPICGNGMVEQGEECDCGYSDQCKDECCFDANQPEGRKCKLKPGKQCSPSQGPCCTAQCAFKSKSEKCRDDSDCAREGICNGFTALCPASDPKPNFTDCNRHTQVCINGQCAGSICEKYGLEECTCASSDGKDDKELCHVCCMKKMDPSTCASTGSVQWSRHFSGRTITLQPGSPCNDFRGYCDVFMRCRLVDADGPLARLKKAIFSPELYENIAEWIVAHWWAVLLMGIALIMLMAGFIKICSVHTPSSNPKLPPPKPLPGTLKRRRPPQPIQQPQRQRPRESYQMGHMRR

The test has as its target Disintegrin and metalloproteinase domain-containing protein 10 (Homo sapiens) (UniProt O14672). Nature of the test: blockers of ADAM10 peptide cleavage – biochemical, FRET, human ADAM10, counter-screen for ADAM17 exosite inhibitor project (AID 743256).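 Note: 0% = DMSO wells and 100% = marimastat wells.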 The settings on record: recombinant ADAM10, EDANS/DABCYL FRET peptide cleavage, 3 h; at 6.95 µM; active compounds read high. A digest of the protocol: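 Test system – ADAM10 · Amount – enzyme 2X stock at 20 nM · Read-out – percent inhibition scaled between DMSO and marimastat control wells · Compound dosing – one dose · Measured by – FRET fluorescence readout · Timing – Compound–enzyme preincubation 30 min, then 3 h substrate cleavage, both 25 °C · Control set – 1 µM marimastat (high) and DMSO (low)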
On the technique in general: A counterscreen serves to expose hits that act by an unwanted route or on another target.
As a reminder, the inhibition is the drop in the measured response relative to a control, in per cent. As to `O=C(COC(=O)CCCSc1nc2ccccc2[nH]1)Nc1ccc(Oc2ccccc2)cc1`, the inhibition was 39.3% (active).
For the compound `COc1cc(/C=N/n2c(C)n[nH]c2=S)ccc1OCc1ccccc1`, the inhibition is -1.14% (inactive).
The value for `Cc1ccc(S(=O)(=O)N2CCN(C(=O)COC(=O)c3c(C)cc(C)cc3C)CC2)c(C)c1` was 18.9% (inactive); that for `CC(C)(C)N1C(=O)[C@H]2[C@@H](c3ccc(Br)cc3)N3C(=O)N(c4cccc(Cl)c4)C(=O)[C@@]3(C)[C@H]2C1=O` was 22.2% (active).
The same measure for `Cc1ccc(/C=N/NC(=O)CSc2nc3ccccc3o2)cc1`: 5.15% (inactive); for `Cc1ccccc1C(=O)Nc1ccccc1Sc1ccccc1`: 10.7% (inactive).
As to `N#C/C(=C/c1ccc(N2CCCCC2)o1)C(=O)NCCc1c[nH]c2ccccc12`, the inhibition is 23.4% (active).
The same measure for `O=C(c1ccccc1)N1CCN(c2ccc([N+](=O)[O-])c(NCc3ccco3)c2)CC1`: 14.8% (inactive); for `COc1ccccc1C(=O)NCC(=O)OCC(=O)NNC(=O)c1ccc(Br)cc1`: 3.18% (inactive); for `C=CCC[C@@H](Cc1ccc(F)cc1)C(=O)OC[C@H](Cc1c[nH]c2ccccc12)NC(=O)[C@@H](CC=C)CC(=O)N(CCO)Cc1ccccc1`: 35.2% (active).
The same measure for `O=C(COc1ccc(Cl)cc1)N1CCN(c2cccc(C(F)(F)F)c2)CC1`: 18.6% (inactive); for `CC(C)Oc1cc(F)ccc1-c1cc(C(=O)Nc2cccc(Cl)c2)[nH]n1`: 25.8% (active).
The same measure for `Cn1nc(C(F)(F)F)c2cc(NC(=O)OCC(C)(C)C)sc21`: 13% (inactive).
Take `COC(C(=O)Nc1ccc(S(=O)(=O)Nc2ccc(C)c(C)c2)cc1)c1ccccc1` (stereo not given): the inhibition was 29.4% (active).
`O=C(NCc1ccccc1)C1=C[C@@H](c2ccc(C(F)(F)F)cc2)C[C@@H](OCc2ccc(CO)cc2)O1`: the inhibition is 44.5% (active).
The same measure for `CN(C)S(=O)(=O)c1cccc(NC(=O)COC(=O)C2(c3ccccc3F)CCCC2)c1`: 28% (active); for `O=C(CSc1nc(Nc2ccccc2)nc(N2CCOCC2)n1)Nc1cc(Cl)ccc1O`: 33.4% (active).
The same measure for `O=C(CSCc1ccc(Br)cc1)Nc1ccc(S(=O)(=O)N2CCCCCC2)cc1`: 23% (active); for `CCOc1ccc(-n2c(SCC(=O)Nc3cc(C)c(NC(=O)c4ccccc4)cc3OC)nnc2-c2cccs2)cc1`: 8.96% (inactive).
Regarding `Cc1ccc(Cn2nnc3c(=O)[nH]c(C4CCN(S(=O)(=O)/C=C/c5ccccc5)CC4)nc32)cc1`, the inhibition was 41.6% (active).
For the compound `Cc1ccc(C(=O)Nc2ccc(C)c(S(=O)(=O)N(C)C)c2)s1`, the inhibition is 19.2% (inactive).
With `CCCCCC(=O)N1C[C@H](O)[C@@H](n2cc(COC(=O)c3ccccc3)nn2)C[C@@H]1c1ccc(C)cc1`, the inhibition was 22.1% (active).
`COc1cccc(NC(=O)C2C(c3ccccc3)C2(Cl)Cl)c1` (stereo not given): the inhibition was 34.2% (active).
The same measure for `CC(C)(C)OC(=O)N1CCC(NC(=O)c2[nH]cnc2C(=O)N[C@@H](Cc2ccccc2)C(=O)OCc2ccccc2)CC1`: 35.8% (active); for `COc1ccc(C(CNC(=O)c2cc(S(=O)(=O)Nc3cccc(C)c3)ccc2C)N2CCCC2)cc1` (stereo not given): 6.83% (inactive).
The same measure for `COc1ccc(Cn2cc(CN3CCS(=O)(=O)N(Cc4ccc(-c5cccc(Cl)c5)cc4)C(C)C3=O)nn2)cc1` (stereo not given): 18% (inactive); for `CN(C(=O)c1cccc(NC(=O)Cc2cccc([N+](=O)[O-])c2)c1)C1CCCCC1`: 19.9% (active); for `COc1ccc(CC(=O)c2ccc(O)cc2O)cc1OC`: 6.86% (inactive).
The value for `CCOc1ccccc1C1CC(c2cccc(NS(C)(=O)=O)c2)=NN1C(=O)c1ccccc1` (stereo not given) was -1.35% (inactive); that for `N/C(Cc1ccc([N+](=O)[O-])cc1)=N\OC(=O)COc1ccc2ccccc2c1` was 11.5% (inactive).
Take `CC(=O)Nc1ccc(S(=O)(=O)Oc2ccc(Br)cc2C(=S)N2CCOCC2)cc1`: the inhibition was 13.5% (inactive).
Consider `CCN1C(=O)C(CC(=O)Nc2cc(C)ccc2C)SC1=Nc1ccc(S(N)(=O)=O)cc1` (stereo not given), for which the inhibition is 5.34% (inactive).
For `Cc1ccc(OCCOCCOc2ccc(Br)cc2/C=N\NC(=O)c2ccncc2)cc1`, the inhibition was 13.6% (inactive).
`Cc1cc(C)cc(NC(=S)NCCc2c[nH]c3ccccc23)c1`: the inhibition is 14% (inactive).
The same measure for `Cc1nnc(SCC(=O)Nn2cnnc2)s1`: -7.63% (inactive).
On to `COc1cccc(/C=N/NC(=O)c2cccc([N+](=O)[O-])c2)c1OS(=O)(=O)c1ccc(C)cc1`, for which the inhibition was 27.1% (active).
The value for `NNC(=O)C1CCCn2c1nc1sc3c(c1c2=O)CCCC3` (stereo not given) was -9.79% (inactive); that for `C=CCOc1ccccc1/C=N/NC(=O)Cc1ccccc1` was -0.63% (inactive); that for `COc1cc(NC(=O)CCS(=O)(=O)c2ccc3c(c2)oc(=O)n3C)cc(OC)c1` was 11.3% (inactive).
The same measure for `CCCN(CC(=O)NC(=O)NC1CCCCC1)CC(=O)Nc1cc(Cl)ccc1Cl`: 43.7% (active); for `O=C1NC(=O)C(c2ccc(Cl)cc2)N1` (stereo not given): 6.62% (inactive); for `O=C(C[C@H]1C(=O)N(c2ccc(F)c(F)c2)C[C@@H]1Cc1ccccc1)Nc1ccccc1`: 26.5% (active).
As to `O=C1/C(=C\c2ccsc2)NC(=S)N1c1ccccc1`, the inhibition is 10.1% (inactive).
The value for `CC1(Cc2cccc(C#N)c2)C(=O)Nc2ccc(-c3cccc(C(F)(F)F)c3)cc21` (stereo not given) was 36.6% (active).
The value for `CC[C@@]12C(=O)N(c3ccccc3)C(=O)N1[C@H](c1ccc(Br)cc1)[C@@H]1C(=O)N(C(C)(C)C)C(=O)[C@@H]12` was 6.71% (inactive).
The same measure for `CCOC(=O)c1c(Cc2ccc(Cl)cc2)c[nH]c1C`: 19.5% (inactive); for `NS(=O)(=O)c1ccc(NC(=O)COC(=O)C2(c3ccc(F)cc3)CCCC2)cc1`: 24.3% (active); for `COc1ccc(C(N)c2csc(NC(=O)Nc3cccc(C(F)(F)F)c3)n2)cc1` (stereo not given): 14.4% (inactive).
Consider `COc1ccc(S(=O)(=O)N2CCCCC2)cc1Br`, for which the inhibition was 10.7% (inactive).
The value for `COc1ccc(S(=O)(=O)Nc2ccc(O)c(Sc3nc4ccccc4s3)c2)cc1` was 20.5% (active); that for `O=C(COC(=O)c1ccccc1)Nc1ccccc1Sc1ccccc1` was 20.3% (active); that for `CCOc1ccc(Nc2nc(Cc3nnc(SCC(=O)c4ccc(C)cc4)o3)cs2)cc1` was 17.9% (inactive).
For `CCn1c(Cc2cccs2)nnc1SCC(=O)c1ccc(C)cc1`, the inhibition was 2.71% (inactive).
The value for `Cc1ccc(-n2c(COc3ccccc3)nnc2SCC(=O)Nc2ccc3c(c2)OCCO3)cc1` was 25.8% (active); that for `COCCNC(=O)C(c1ccc(C)o1)N(Cc1ccccc1)C(=O)Cn1nnc2ccccc21` (stereo not given) was -7.67% (inactive).
The value for `Clc1ccc(C(Cn2ccnc2)OCc2ccsc2Cl)c(Cl)c1` (stereo not given) was 22.7% (active); that for `COC(=O)N(C)C[C@@H]1OCc2cnnn2CCCC(=O)N([C@@H](C)CO)C[C@@H]1C` was -8.98% (inactive); that for `C=CC[C@H](CC(=O)N(CCO)Cc1ccccc1)C(=O)N[C@@H](COC(=O)[C@@H](CC=C)Cc1ccc(F)cc1)Cc1ccccc1` was 25.1% (active).
In the case of `O=C(Cc1ncc(C(F)(F)F)cc1Cl)Nc1cccc(Br)c1`, the inhibition was 6.87% (inactive).
The same measure for `C=C(C)COc1ccc(-c2n[nH]c(C)c2-c2ccccc2)c(O)c1`: 40.8% (active).
The same measure for `O=C(Cc1ccc(Cl)c(Cl)c1)Nc1ccc(SC(F)F)cc1`: 43.3% (active); for `CCCn1nc(C(=O)NNC(=O)CSCC(=O)Nc2cc(C)on2)c2ccccc2c1=O`: -0.39% (inactive); for `Cc1cc(NC(=O)CN2C(=O)NC(CC(C)C)C2=O)no1` (stereo not given): 26.2% (active).
Take `CS(=O)(=O)Nc1cccc(C2=NN(S(=O)(=O)c3ccccc3)C(c3cccs3)C2)c1` (stereo not given): the inhibition was 11.9% (inactive).
Consider `C#CCN(C[C@H]1[C@H](OC(=O)NC2CCCC2)[C@H](OC(=O)NC2CCCC2)C[C@H]2C(=O)N(c3ccccc3)C(=O)[C@@H]12)S(=O)(=O)c1ccc(C)cc1`, for which the inhibition was 19.1% (inactive).
The same measure for `CCc1cccc(NC(=O)COC(=O)C2CCN(c3ccc(C(F)(F)F)cn3)CC2)c1`: 25.6% (active).
The value for `COc1cccc(CNc2nc(C(F)(F)F)nc3ccccc23)c1` was 8.29% (inactive).
The same measure for `CC1(C)C=Cc2c(ccc3c2OC[C@@H](c2ccc(O)cc2O)C3)O1`: 24.2% (active); for `CC(=O)Nc1ccc(S(=O)(=O)N2CCN(CCCOc3cc(C)ccc3C)CC2)cc1`: 12.4% (inactive); for `Cc1ccc(NC(=S)NNC(=O)CSc2nnc(SCc3ccccc3Cl)s2)cc1`: 37.1% (active).
On to `Cc1ccc(C)c(NC(=S)NNC(=S)Nc2ccc(C(C)C)cc2)c1`, for which the inhibition was 32.5% (active).
Consider `COc1ccc(-c2ccc(CN3C(CC(C)C)C(=O)N(Cc4cn(CC5CCCCC5)nn4)CCS3(=O)=O)cc2)cc1` (stereo not given), for which the inhibition is 26.9% (active).
The same measure for `Cn1c(=O)c2c(nc(N/N=C/c3cccs3)n2Cc2ccc(Br)cc2)n(C)c1=O`: -80.2% (inactive).
The same measure for `COc1ccc(CC(N)c2csc(NC(=O)NC(c3ccccc3)c3ccccc3)n2)cc1` (stereo not given): 5.76% (inactive); for `COc1ccc(C(=O)C2CCCN(S(=O)(=O)c3cccc(C)c3)C2)c(C)c1` (stereo not given): 11.7% (inactive).
The same measure for `Cc1ccc(-c2nnc(SCC(=O)Nc3ccc(Oc4ccccc4)cc3)n2Cc2ccco2)cc1`: 30.9% (active); for `COc1ccc(Cl)cc1NC(=O)COC(=O)C(CC(C)C)N1C(=O)C2CC=CCC2C1=O` (stereo not given): 17.9% (inactive); for `CN(C)c1ccc(NC(=O)NC2CCCCN(Cc3ccc(Cl)cc3)C2=O)cc1` (stereo not given): 1.4% (inactive).
As for `COc1ccc(S(=O)(=O)N2CCN(C(C)C(=O)Nc3ccc(C(C)C)cc3)CC2)cc1` (stereo not given), the inhibition was 20.5% (active).
The value for `CC(C)(C)OC(=O)CNC(=O)c1[nH]cnc1C(=O)N[C@@H](Cc1ccccc1)C(=O)OCc1ccccc1` was 42.9% (active).
